A selection: hits, their analogues and other compounds. The true share with any hit is near 4%.
Cardio protect: modulators protecting cardiomyocytes from myocardial damage; AID 588492; H9c2 cardiomyocytes, H2O2 injury protection, ATPLite, 2 h; protection from H2O2 cell death, % at 20 µM; hit rate 0.63% among 360,000;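 active means compounds giving at least 50% protection of heart cells from peroxide-induced death in the single-dose screen, raw or plate-pattern-corrected value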;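 further: 0% = DMSO wells with peroxide and 100% = DMSO wells without peroxide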
hiPSC survival: increases survival of single human iPS cells; hiPSC single-cell survival, ATPlite luminescence; 100% = ROCK inhibitor wells, 0% = DMSO; survival enhancement, % at 20 µM; hit rate 0.044% among 360,000; AID 602274; in the data active means survival enhancement above about 18%;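 further: cells exposed to compounds for 16 hours before the ATP read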
FAS-TE inh: blocks the thioesterase domain of human fatty acid synthase; P49327; recombinant FAS-TE, OMFH fluorogenic substrate, fluorescence endpoint; inhibition, % at 15 µM; hit rate 0.67% among 360,000;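 active means compounds whose normalised, plate-corrected inhibition of enzyme fluorescence in the single-dose primary screen is 50% or more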;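 further: 0% = DMSO with enzyme and 100% = substrate without enzyme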
GRIN3A LBD mod: modulators (binders) of human NR3A ligand-binding domain | NR3A LBD differential scanning fluorimetry, Tm shift; 0% = protein alone, 100% = glycine-bound protein | Tm shift relative to glycine control, % at 25 µM | hit rate 2.5% among 340,000;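 active means melting temperature shift of at least 10% of the positive control shift, at one fixed dose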
Arr AP2 block: blocks beta-arrestin peptide binding to AP2 adaptin; FITC-arrestin peptide / GST-AP2 beads, flow cytometry; AP2 beta2 appendage carries R879A mutation; inhibition, % at 10 µM; hit rate 0.31% among 340,000;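 active means inhibition above a set limit, near 3 SD of compounds lacking own fluorescence, cut at about 54% in these data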;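 further: plate controls were DMSO wells for no effect and 5 µM unlabelled arrestin peptide for full effect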
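System: GST-AP2 R879A glutathione beads; medium: PBS, Tween 20 0.05%, BSA 0.1%; reagent: fluorescein-tagged arrestin peptide at 50 nM final; schedule: pre-incubation 12 min, peptide binding 1 h, room temperature; detection: flow cytometry, FL1 (488/535 nm); read-out: inhibition as reduced fluorescein signal on beads, percent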
SENP1 inh: blocks the human SENP1 SUMO protease catalytic domain; recombinant SENP1 catalytic domain, CyPet-SUMO1-YPet FRET cleavage; hit rate 0.21% among 360,000; AID 624204; Q9P0U3; inhibition, % at 10 µM;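 active means inhibition at least 30% at 10 µM, raw YFP signal under a set limit, fluorescence ratio 0.5 to 1.5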;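 further: 0% = enzyme with DMSO and 100% = no enzyme wells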
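Material: hSENP1 catalytic domain, recombinant; medium: Tris pH 8 with BME, BSA, NP40 and catalase; compound: single concentration of 10 µM compound, 0.5% DMSO final; technique: FRET read of cyan and yellow fluorescence; timing: 50 min enzyme reaction, room temperature, light-protected; reagent: SFCypet-SUMO1-SFYpet substrate at 25 nM; control set: no-enzyme low, enzyme-DMSO high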
The depositor's hits bear a star; . = not tested or not shown.

SMILES	Cardio protect	hiPSC survival	FAS-TE inh	GRIN3A LBD mod	Arr AP2 block	SENP1 inh
COc1cc(OC)c(C(=O)Nc2ccc3ccccc3c2)cc1OC	1	0	15	0	4	-1
Cc1cc(NC(=O)CCNS(=O)(=O)c2cc(Br)cnc2N)ccc1Br	-7	2	48	21*	0	0
CC1(C(=O)NCc2ccccc2)CCC(=O)N1C1CC1 (stereo not drawn)	1	1	-10	.	.	3
CC(=O)Nc1ccc(NC(=O)C(NS(=O)(=O)c2cccc3nsnc23)C(C)C)cc1 (stereo not drawn)	5	0	-8	10*	2	3
COc1ccc(Cc2c(-c3ccccc3)nc3ccc(Br)cn23)c(C)c1	0	-2	-16	.	.	-3
CCN1CCN(C(=O)/C=C/c2ccc(C(C)C)cc2)CC1	0	1	-2	-3	47	4
COc1ccc(Nc2nc(Cl)nc(Nc3ccc(OC)cc3)n2)cc1	-8	-1	3	17*	4	-1
CCNC(=O)C1(C)CCCN(C(=O)CCc2cccs2)C1 (stereo not drawn)	-9	2	-5	.	.	2
COc1ccc(-c2nc3c4ccccc4ccn3c2Cc2cccc(F)c2)cc1OC	-1	1	12	.	.	-47
COc1cc([N+](=O)[O-])c(OC)cc1SCc1n[nH]c(=S)n1-c1ccc(C)cc1	4	-1	20	12*	2	-1
Cc1cccc(C(=O)O/N=C(\N)c2ccc(Cl)cc2)c1	-16	1	3	11*	39	3
COc1cccc(-c2c(C(=O)N/N=C/c3ccc(C)s3)nnn2-c2nonc2N)c1	4	0	7	13*	4	0
CCOc1ccc2nc(NC(=O)CSc3ccccc3)sc2c1	-11	0	11	30*	17	0
O=C1CCC2c3[nH]c4ccccc4c3CCN12 (stereo not drawn)	-4	-3	-9	.	.	-27
Cc1c(C(=O)Nc2ccc(F)c(F)c2)oc2ccc(S(=O)(=O)N3CCCCC3)cc12	6	-3	38	31*	-11	2
CCCCN(CCCC)C(=O)C1CC=CCC1C(=O)O (stereo not drawn)	-6	0	-8	1	14	3
O=[N+]([O-])c1ccc(N/N=C\c2ccccc2OCc2ccccc2)cc1	-4	3	8	20*	-4	-22
Cc1ccc(C)c(NC(=S)NCCc2c[nH]c3ccccc23)c1	-8	-1	8	3	37	4
O=C(CNc1cccc2ccccc12)N/N=C/c1ccc([N+](=O)[O-])cc1	-6	-2	18	14*	1	-14
Fc1cc2[nH]c(=S)[nH]c2cc1Cl	-2	0	0	32*	6	0
CCc1nc2ccc(C(=O)NCCNC(C)=O)cn2c1N(CC)CCOC	5	2	-2	.	.	2
CCN1C(=O)C(CC(=O)Nc2ccc(F)cc2)N(CCc2ccc(OC)cc2)C1=S (stereo not drawn)	1	-1	10	-2	-26	-1
N#CCSc1nc2cc(C(=O)N3CCCC3)ccc2c(=O)n1Cc1ccccc1	4	2	3	-4	7	0
COc1ccc(S(=O)(=O)N(C)C[C@H]2Oc3ccc(NC(=O)Nc4ccc(C(F)(F)F)cc4)cc3C(=O)N([C@H](C)CO)C[C@@H]2C)cc1	-1	-1	35	22*	-5	-1
CCCSc1nc2ccccc2n1CC(=O)O	-6	0	-4	-1	-2	0
Cc1ccc(S(=O)(=O)N(C)C[C@@H]2OCc3cn(nn3)CCCC(=O)N([C@H](C)CO)C[C@H]2C)cc1	2	2	-10	.	.	1
Cc1ccc(OCC(=O)N2CCCCC2)c(Br)c1	2	-2	-7	17*	11	0
CCOC(=O)C1(C)CCCN(C(=O)c2cccc(OC(F)(F)F)c2)C1 (stereo not drawn)	4	2	-5	.	.	-1
OC[C@@H]1CN(Cc2ccc3c(c2)OCO3)C[C@H](n2cnc3c(NC4CCCC4)ncnc32)O1	10	2	-1	.	.	1
COC(=O)C(N)Cc1ccc(O)cc1 (stereo not drawn)	14	-2	-7	0	16	1

Bioassay records (PubChem BioAssay)
